What all share (conditions): stereoisomer not certain
One assay has as its target UniProt Q8VF06. In short, it runs like this: (§1)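 Transient luciferase assays in mammalian cell lines were common, though methods varied by source. The values come from published papers and their supplementary material, with extra details from the original authors when needed. Responsive refers to a measured signal the original authors judged statistically different from baseline, and non-responsive (inactive) to the remainder.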

For another assay, the target named is T1, UniProt Q8VF24.
T1 sequence (whole entry): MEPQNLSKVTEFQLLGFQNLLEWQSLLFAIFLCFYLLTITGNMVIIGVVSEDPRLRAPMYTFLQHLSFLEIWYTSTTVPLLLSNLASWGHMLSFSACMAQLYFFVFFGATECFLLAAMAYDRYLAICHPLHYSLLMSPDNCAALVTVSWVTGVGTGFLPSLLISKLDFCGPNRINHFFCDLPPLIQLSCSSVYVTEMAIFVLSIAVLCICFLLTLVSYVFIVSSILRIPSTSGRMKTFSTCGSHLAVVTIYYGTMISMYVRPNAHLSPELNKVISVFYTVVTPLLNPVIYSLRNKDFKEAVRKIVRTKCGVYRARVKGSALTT
The procedure, abridged: as §1

The target in the next assay is T2, UniProt Q8VF44.
T2 sequence (whole entry): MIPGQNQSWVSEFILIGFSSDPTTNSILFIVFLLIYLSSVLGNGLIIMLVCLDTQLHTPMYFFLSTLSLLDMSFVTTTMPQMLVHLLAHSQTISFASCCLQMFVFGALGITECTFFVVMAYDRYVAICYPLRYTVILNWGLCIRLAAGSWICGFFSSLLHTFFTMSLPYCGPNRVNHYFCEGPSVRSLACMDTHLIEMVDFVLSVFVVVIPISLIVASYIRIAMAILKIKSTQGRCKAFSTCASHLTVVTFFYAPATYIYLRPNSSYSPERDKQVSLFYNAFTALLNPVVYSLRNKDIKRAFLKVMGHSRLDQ
In short, it runs like this: as §1

A further assay deals with T3, UniProt Q8VF52.
T3 sequence (whole entry): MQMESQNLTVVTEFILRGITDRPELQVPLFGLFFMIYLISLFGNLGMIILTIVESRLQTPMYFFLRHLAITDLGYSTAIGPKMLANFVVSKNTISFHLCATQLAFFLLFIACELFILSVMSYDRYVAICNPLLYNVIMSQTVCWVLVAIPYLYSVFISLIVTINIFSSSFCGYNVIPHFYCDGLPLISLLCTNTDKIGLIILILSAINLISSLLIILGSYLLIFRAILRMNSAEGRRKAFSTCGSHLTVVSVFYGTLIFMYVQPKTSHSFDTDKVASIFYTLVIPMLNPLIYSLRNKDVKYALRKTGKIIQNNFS
The procedure, abridged: as §1

A further assay addresses T4, UniProt Q8VFG6.
T4 sequence (whole entry): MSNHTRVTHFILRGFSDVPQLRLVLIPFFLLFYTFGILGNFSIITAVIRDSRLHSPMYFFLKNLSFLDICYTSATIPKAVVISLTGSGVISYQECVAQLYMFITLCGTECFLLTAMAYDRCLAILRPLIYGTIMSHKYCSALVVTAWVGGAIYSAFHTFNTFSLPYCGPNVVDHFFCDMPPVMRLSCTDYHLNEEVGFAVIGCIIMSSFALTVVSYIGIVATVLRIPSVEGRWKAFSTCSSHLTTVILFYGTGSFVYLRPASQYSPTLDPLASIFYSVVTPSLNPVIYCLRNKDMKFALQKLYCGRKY
The procedure, abridged:
as §1

A further assay addresses T5, UniProt Q8VF43.
T5 sequence (whole entry): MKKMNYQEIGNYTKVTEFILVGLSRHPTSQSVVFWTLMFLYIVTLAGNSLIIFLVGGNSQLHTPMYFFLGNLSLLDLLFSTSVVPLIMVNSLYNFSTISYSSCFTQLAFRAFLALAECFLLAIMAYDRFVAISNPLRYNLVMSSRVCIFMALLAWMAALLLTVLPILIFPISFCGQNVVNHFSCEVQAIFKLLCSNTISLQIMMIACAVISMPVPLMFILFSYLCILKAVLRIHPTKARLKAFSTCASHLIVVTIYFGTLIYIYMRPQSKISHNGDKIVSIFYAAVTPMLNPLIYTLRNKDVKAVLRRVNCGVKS
The procedure, abridged: as §1

The target of another assay is T6, UniProt Q8VFM8.
T6 sequence (whole entry): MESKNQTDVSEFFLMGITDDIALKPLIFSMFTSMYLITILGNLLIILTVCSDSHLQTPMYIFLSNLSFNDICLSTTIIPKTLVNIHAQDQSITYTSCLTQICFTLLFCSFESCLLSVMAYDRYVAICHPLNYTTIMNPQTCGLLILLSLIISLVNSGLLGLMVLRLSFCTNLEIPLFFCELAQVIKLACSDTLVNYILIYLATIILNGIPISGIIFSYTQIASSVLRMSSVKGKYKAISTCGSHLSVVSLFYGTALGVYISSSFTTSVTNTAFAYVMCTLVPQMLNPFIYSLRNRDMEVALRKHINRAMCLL
In short, it runs like this:
as §1

The target in a further assay is UniProt Q8VF73. In short, it runs like this: as §1
Another assay deals with UniProt Q8VFB8. In short, it runs like this:
as §1
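Also: active if original authors judged signal statistically different from baseline.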

Chain of UniProt Q8VF06 (Q8VF06 as listed by the source): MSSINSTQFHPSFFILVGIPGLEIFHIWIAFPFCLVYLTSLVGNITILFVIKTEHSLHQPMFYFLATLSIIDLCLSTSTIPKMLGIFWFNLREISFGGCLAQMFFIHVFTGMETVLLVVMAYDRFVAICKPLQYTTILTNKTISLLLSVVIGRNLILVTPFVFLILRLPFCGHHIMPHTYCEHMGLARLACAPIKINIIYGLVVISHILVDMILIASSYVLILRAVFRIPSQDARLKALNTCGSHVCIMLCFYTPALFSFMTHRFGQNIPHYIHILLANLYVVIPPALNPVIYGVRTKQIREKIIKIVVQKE
Chain of UniProt Q8VF73 (Q8VF73 as listed by the source): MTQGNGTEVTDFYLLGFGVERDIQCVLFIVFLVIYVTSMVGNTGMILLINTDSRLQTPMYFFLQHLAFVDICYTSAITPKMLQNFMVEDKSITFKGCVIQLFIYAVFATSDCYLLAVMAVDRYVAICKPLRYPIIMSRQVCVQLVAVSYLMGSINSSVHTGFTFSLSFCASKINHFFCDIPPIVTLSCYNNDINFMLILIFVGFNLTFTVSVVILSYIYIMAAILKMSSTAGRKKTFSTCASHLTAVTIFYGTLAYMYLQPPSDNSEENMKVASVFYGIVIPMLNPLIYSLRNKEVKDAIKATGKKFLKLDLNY
Chain of UniProt Q8VFB8 (Q8VFB8 as listed by the source): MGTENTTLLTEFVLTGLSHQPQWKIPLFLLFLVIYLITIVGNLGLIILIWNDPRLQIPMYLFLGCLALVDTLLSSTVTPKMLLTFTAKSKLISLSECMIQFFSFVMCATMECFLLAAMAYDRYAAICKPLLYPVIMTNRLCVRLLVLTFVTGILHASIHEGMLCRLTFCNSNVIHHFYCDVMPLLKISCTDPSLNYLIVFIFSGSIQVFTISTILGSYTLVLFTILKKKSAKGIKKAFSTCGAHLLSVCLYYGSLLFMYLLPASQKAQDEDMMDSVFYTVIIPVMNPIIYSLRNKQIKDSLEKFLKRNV

Take `CCCC(C)=O`: the “odorant receptor agonist call” value in the assay with UniProt Q8VF06, in the assay with UniProt Q8VF24, with UniProt Q8VF44, in the assay with UniProt Q8VF52 and with UniProt Q8VFG6 was “inactive” throughout.
In the case of `CCCCCCCCCCC(=O)O`, in the assay with UniProt Q8VF06, the “odorant receptor agonist call” value was “inactive”.
For the compound `CCCCCC1=C(C)CCC1=O`, the “odorant receptor agonist call” value with UniProt Q8VF24, in the assay with UniProt Q8VF43, with UniProt Q8VF44, in the assay with UniProt Q8VFG6 and with UniProt Q8VFM8 was “inactive” in each case. In the assay with UniProt Q8VF52, the “odorant receptor agonist call” value is “active”.
For the compound `CCCCCCCCCS`, the “odorant receptor agonist call” value with UniProt Q8VF24, in the assay with UniProt Q8VF43, with UniProt Q8VF44, with UniProt Q8VF52, with UniProt Q8VFG6 and with UniProt Q8VFM8 was “inactive” each time.
For the compound `CCCCC(=O)O`, the “odorant receptor agonist call” value with UniProt Q8VF06, in the assay with UniProt Q8VF24, in the assay with UniProt Q8VF43, in the assay with UniProt Q8VF44, with UniProt Q8VF52 and with UniProt Q8VFG6 was “inactive” throughout. In addition, in the assay with UniProt Q8VFM8, the “odorant receptor agonist call” value is “inactive”.
For the compound `CCCCCCCC(C)=O`, the “odorant receptor agonist call” value with UniProt Q8VF24, with UniProt Q8VF43, with UniProt Q8VF44, in the assay with UniProt Q8VF52, in the assay with UniProt Q8VFG6 and with UniProt Q8VFM8 was “inactive” in each case.
On to `CCCCCCCCO`, for which the “odorant receptor agonist call” value with UniProt Q8VF06, with UniProt Q8VF24, in the assay with UniProt Q8VF43, with UniProt Q8VF44, with UniProt Q8VF52 and with UniProt Q8VFG6 was “inactive” each time. The “odorant receptor agonist call” value with UniProt Q8VFM8 is “inactive”.
On to `CCCCCCCCCO`, for which the “odorant receptor agonist call” value with UniProt Q8VF06, with UniProt Q8VF24, with UniProt Q8VF43, in the assay with UniProt Q8VF44, with UniProt Q8VF52 and with UniProt Q8VFG6 was “inactive” in each case. The “odorant receptor agonist call” value in the assay with UniProt Q8VFM8 is “inactive”.
In the case of `CCCCCCCCS`, the “odorant receptor agonist call” value in the assay with UniProt Q8VF24, in the assay with UniProt Q8VF43, in the assay with UniProt Q8VF44, with UniProt Q8VF52, with UniProt Q8VFG6 and with UniProt Q8VFM8 was “inactive” throughout.
As to `CCC(=O)C(=O)CC`, the “odorant receptor agonist call” value with UniProt Q8VF24, with UniProt Q8VF43, with UniProt Q8VF44, with UniProt Q8VF52, with UniProt Q8VFG6 and with UniProt Q8VFM8 was “inactive” in each case.
Consider `CCCCCCCCCCCC(=O)O`, for which the “odorant receptor agonist call” value with UniProt Q8VF06 was “inactive”.
Regarding `CCCCCCCCC(=O)O`, the “odorant receptor agonist call” value in the assay with UniProt Q8VF06 was “active”. For the same compound, the “odorant receptor agonist call” value with UniProt Q8VF24, with UniProt Q8VF43, with UniProt Q8VF44, with UniProt Q8VF52, with UniProt Q8VFG6 and with UniProt Q8VFM8 was “inactive” in each case.
Turning to `CCCC(=O)C(C)=O`, the “odorant receptor agonist call” value in the assay with UniProt Q8VF24, in the assay with UniProt Q8VF43, with UniProt Q8VF44, with UniProt Q8VF52, with UniProt Q8VFG6 and in the assay with UniProt Q8VFM8 was “inactive” each time.
For `CCCCC=O`, the “odorant receptor agonist call” value with UniProt Q8VF06, with UniProt Q8VF43, with UniProt Q8VF52 and in the assay with UniProt Q8VFM8 was “inactive” throughout.
For `CCC(=O)O`, the “odorant receptor agonist call” value with UniProt Q8VF24, in the assay with UniProt Q8VF43, with UniProt Q8VF44, with UniProt Q8VF52, in the assay with UniProt Q8VFG6 and with UniProt Q8VFM8 was “inactive” in each case.
With `CCCCCCCCCCCO`, the “odorant receptor agonist call” value with UniProt Q8VF06 was “active”. The “odorant receptor agonist call” value with UniProt Q8VF43, with UniProt Q8VF52 and with UniProt Q8VFM8 was “inactive” throughout.
`CCCCOC(=O)CCC`: in the assay with UniProt Q8VF06, the “odorant receptor agonist call” value was “inactive”.
On to `O=C1CCOc2ccccc21`, for which the “odorant receptor agonist call” value in the assay with UniProt Q8VF24, in the assay with UniProt Q8VF43, with UniProt Q8VF44 and in the assay with UniProt Q8VFM8 was “inactive” throughout. In addition, the “odorant receptor agonist call” value in the assay with UniProt Q8VF52, with UniProt Q8VF73, with UniProt Q8VFB8 and in the assay with UniProt Q8VFG6 was “active” throughout.

For the origin of these results see the M2OR odorant receptor database.
